How the values were obtained:
LS174T [1] = test: Parent […] tested for the cytotoxicity in LS174T cells; type: functional, cell-based; details: Homo sapiens
LS174T [2] = test: The compound was evaluated for Activation Factor; type: functional, Homo sapiens
LS174T [3] = test: Tested for the cytotoxicity in LS174T cells before activation by enzyme nitroreductase/NADH; type: functional, cell-based; details: Homo sapiens
How it was run: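 LS174T adenocarcinoma cells were seeded at 2000 cells/well and treated with various prodrug concentrations for 1 h without enzyme. They were washed and incubated for 3 days. IC50 is the dose inhibiting growth by 50% relative to drug-free controls.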

LS174T [4] = test: Tested for the cytotoxicity in LS174T cells after activation by enzyme nitroreductase/NADH; type: functional, cell-based; details: Homo sapiens
How it was run: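 Human adenocarcinoma LS174T cells were seeded at 2000 cells/well and exposed to a range of prodrug concentrations together with nitroreductase and NADH cofactor for 1 h. Cells were washed and grown for 3 days. IC50 is the prodrug dose giving 50% growth inhibition versus drug-free controls.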

LS174T [5] = test: Tested for the cytotoxicity in LS174T cells; 0.001-0.01; type: functional, cell-based; details: Homo sapiens

SMILES | IC50 (LS174T [1]) | Activation Factor (LS174T [2]) | IC50 (LS174T [3]) | IC50 (LS174T [4]) | IC50 (LS174T [5])
COc1cc2c(cc1OCc1ccccc1)N(C(=O)OCc1ccc([N+](=O)[O-])cc1)[C@@H](O)[C@@H]1CCCN1C2=O | 8 nM | >100 | > 500 µM | 5 µM | 
C/C=C1/C[C@H]2C=Nc3cc(OCc4ccccc4)c(OC)cc3C(=O)N2C1 |  |  |  |  | 10 nM
C/C=C1/C[C@H]2[C@H](O)N(C(=O)OCc3ccc([N+](=O)[O-])cc3)c3cc(OCc4ccccc4)c(OC)cc3C(=O)N2C1 | 1 nM | 13.5 | 86.2 µM | 6.4 µM | 
COc1cc2c(cc1OCCCOc1cc3c(cc1OC)C(=O)N1CCC[C@H]1[C@H](O)N3C(=O)OCc1ccc([N+](=O)[O-])cc1)N(C(=O)OCc1ccc([N+](=O)[O-])cc1)[C@@H](O)[C@@H]1CCCN1C2=O | 0.5 nM | 15.7 | 215 µM | 13.7 µM | 
